ChEMBL document CHEMBL4346661, “Design, synthesis and evaluation of novel diaryl-1,5-diazoles derivatives bearing morpholine as potent dual COX-2/5-LOX inhibitors and antitumor agents” (Eur J Med Chem, 2019)
The source made the active and inactive calls. The rule behind the calls is not given here.

How the values were obtained:
B16-F10 [1] = assay: Antitumor activity against mouse B16F10 cells implanted in nude mouse assessed as reduction in tumor size at 20 mg/kg, ip administered once per 2 days for 14 days by caliper method; assay type: functional
Summary of the method: (§1)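 Nude mice were given 5×10^6 F10 cells subcutaneously in the right flank. At about 100 mm3, 24 mice were randomized into four groups of vehicle or compound. Dosing was intraperitoneal every two days for two weeks. Tumor volume was recorded every other day. Tumors were excised and weighed after the last treatment, and body weight was monitored.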

HEK-293T = assay: Antiproliferative activity against human 293T cells incubated for 48 hrs by MTT assay; assay type: cell-based
Summary of the method: (§2)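 MTT assay on F10 (murine melanoma), HeLa, A549, MCF-7 and 293T (human renal epithelium) cells. IC50 given as mean ± SD of three independent experiments.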

A549 = assay: Antiproliferative activity against human A549 cells incubated for 48 hrs by MTT assay; assay type: functional, cell-based; conditions: A549, 48 h; summary of the method: as §2
MCF7 = assay: Antiproliferative activity against human MCF7 cells incubated for 48 hrs by MTT assay; assay type: functional, cell-based; conditions: MCF7, 48 h; summary of the method: as §2
B16-F10 [2] = assay: Antiproliferative activity against mouse B16F10 cells incubated for 48 hrs by MTT assay; assay type: functional, cell-based; conditions: B16-F10, 48 h; summary of the method: as §2
B16-F10 [3] = assay: Antitumor activity against mouse B16F10 cells implanted in nude mouse assessed as decrease in tumor weight at 20 mg/kg, ip administered once per 2 days for 14 days by caliper method relative to control; assay type: functional, organism-based; summary of the method: as §1
B16-F10 [4] = assay: Inhibition of LPS-induced PGE2 production in mouse B16F10 cells at 6.25 uM incubated for 24 hrs by enzyme immunoassay; assay type: functional, cell-based
Summary of the method: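 F10 cells treated for 24 h alongside LPS (1 µg/ml), test agent at 6.25 µM. Supernatant collected by centrifugation and PGE2 measured with a PGE2 enzyme immunoassay (ELISA) kit. Mean ± SD of three independent experiments.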

[5] = biological target: T1, Prostaglandin G/H synthase 2 (Homo sapiens, UniProt P35354); assay: Inhibition of COX2 (unknown origin) using arachidonic acid as substrate incubated for 10 mins by Ellman's reagent based COX-1/COX-2 ELISA assay
T1 sequence (P35354 whole entry): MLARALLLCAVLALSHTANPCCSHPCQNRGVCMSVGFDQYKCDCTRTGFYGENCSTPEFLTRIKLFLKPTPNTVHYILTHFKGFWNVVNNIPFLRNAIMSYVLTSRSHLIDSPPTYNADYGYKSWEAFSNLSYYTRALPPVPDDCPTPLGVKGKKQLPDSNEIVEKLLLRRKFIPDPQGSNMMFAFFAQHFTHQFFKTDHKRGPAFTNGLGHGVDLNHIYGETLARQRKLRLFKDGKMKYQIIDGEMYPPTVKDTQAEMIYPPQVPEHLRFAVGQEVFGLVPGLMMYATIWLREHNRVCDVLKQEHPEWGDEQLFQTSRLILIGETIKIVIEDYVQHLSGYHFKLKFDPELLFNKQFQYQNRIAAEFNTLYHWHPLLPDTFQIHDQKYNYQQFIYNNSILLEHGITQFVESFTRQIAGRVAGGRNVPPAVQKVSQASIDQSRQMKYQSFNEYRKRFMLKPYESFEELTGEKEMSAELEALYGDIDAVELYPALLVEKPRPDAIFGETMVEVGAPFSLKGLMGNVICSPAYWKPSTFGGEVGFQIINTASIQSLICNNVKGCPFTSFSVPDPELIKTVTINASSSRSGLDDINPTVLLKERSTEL

[6] = biological target: Prostaglandin G/H synthase 1 (Homo sapiens, UniProt P23219); assay: Inhibition of COX1 (unknown origin) using arachidonic acid as substrate incubated for 10 mins by Ellman's reagent based COX-1/COX-2 ELISA assay
Prostaglandin G/H synthase 1, sequence (P23219 whole entry): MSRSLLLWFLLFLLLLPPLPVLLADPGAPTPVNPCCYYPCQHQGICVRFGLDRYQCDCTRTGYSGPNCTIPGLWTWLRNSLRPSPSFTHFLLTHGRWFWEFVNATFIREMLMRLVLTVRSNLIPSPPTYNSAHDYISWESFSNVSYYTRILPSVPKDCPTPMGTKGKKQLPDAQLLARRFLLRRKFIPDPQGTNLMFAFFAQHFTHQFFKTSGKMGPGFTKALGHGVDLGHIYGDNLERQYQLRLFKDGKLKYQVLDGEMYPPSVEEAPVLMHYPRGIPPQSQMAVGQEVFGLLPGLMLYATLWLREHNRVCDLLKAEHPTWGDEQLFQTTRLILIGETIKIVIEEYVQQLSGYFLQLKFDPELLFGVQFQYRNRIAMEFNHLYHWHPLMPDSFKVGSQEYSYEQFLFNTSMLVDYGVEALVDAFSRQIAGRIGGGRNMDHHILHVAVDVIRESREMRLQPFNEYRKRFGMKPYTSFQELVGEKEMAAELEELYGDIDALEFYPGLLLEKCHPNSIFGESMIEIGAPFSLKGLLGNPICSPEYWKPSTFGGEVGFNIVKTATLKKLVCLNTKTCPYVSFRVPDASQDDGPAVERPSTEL

Homo sapiens = species: Homo sapiens; assay: Selectivity index, ratio of IC50 for COX1 (unknown origin) to IC50 for COX2 (unknown origin)
Summary of the method: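 Ratio of COX-1 IC50 to COX-2 IC50, from human COX-1 and human COX-2 inhibitor screening assay kits. Each IC50 is the concentration giving 50% enzyme inhibition, taken as the mean of four determinations.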

HeLa = assay: Antiproliferative activity against human HeLa cells incubated for 48 hrs by MTT assay; assay type: functional, cell-based; summary of the method: as §2
[7] = Inhibition of 5-LOX assessed as calcium ionophore A23187-stimulated LTB4 production preincubated for 30 mins followed by calcium ionophore A23187 addition and measured after 30 mins by ELISA

Question: What does the source list for `Cc1ccc(-c2cc(C(F)(F)F)nn2-c2ccc(S(N)(=O)=O)cc2)cc1` [CELECOXIB]?
Answer: Activity (B16-F10 [1]): 978.35 mm3; IC50 (HEK-293T): 97.9 µM; IC50 (A549): 11 µM; IC50 (MCF7): 12.6 µM; IC50 (B16-F10 [2]): 13.3 µM; Activity (B16-F10 [3]): Active; inhibition (B16-F10 [4]): Active

Question: What does the source list for `NS(=O)(=O)c1ccc(-n2nc(C(=O)N3CCSCC3)cc2-c2cccc(Cl)c2)cc1`?
Answer: IC50 (HEK-293T): 191 µM; IC50 [5]: 0.21 to 0.22 µM; IC50 (A549): 15.4 µM; IC50 [6]: 29.4 µM; IC50 (MCF7): 12.5 µM; Ratio IC50 (Homo sapiens): 140; IC50 (HeLa): 14.8 µM; IC50 (B16-F10 [2]): 13.9 µM; IC50 [7]: 0.87 µM

Question: Which results are given for `NS(=O)(=O)c1ccc(-n2nc(C(=O)OCCCN3CCOCC3)cc2-c2ccc(C(F)(F)F)cc2)cc1`?
Answer: IC50 (HEK-293T): 179 µM; IC50 [5]: 0.21 µM; IC50 (A549): 15.2 µM; IC50 [6]: 28.5 µM; IC50 (MCF7): 14.7 µM; Ratio IC50 (Homo sapiens): 136; IC50 (HeLa): 29.8 µM; IC50 (B16-F10 [2]): 14.4 µM; IC50 [7]: 0.75 µM

Question: With `COc1ccc(-c2cc(C(=O)NCCN3CCOCC3)nn2-c2ccc(S(N)(=O)=O)cc2)cc1` as the compound, how does the IC50 (HEK-293T) read?
Answer: 144 µM

Question: What about the IC50 [5] of the same compound?
Answer: 0.87 µM

Question: What about the IC50 (A549) of the same compound?
Answer: 17.6 µM

Question: And the IC50 (MCF7)?
Answer: 15 µM

Question: What about the IC50 (HeLa) of the same compound?
Answer: 20.4 µM

Question: And the IC50 (B16-F10 [2])?
Answer: 19.5 µM

Question: What about the IC50 [7] of the same compound?
Answer: 0.91 µM

Question: For `NS(=O)(=O)c1ccc(-n2nc(C(=O)N3CCSCC3)cc2-c2ccc(C(F)(F)F)cc2)cc1`, which IC50 (HEK-293T) is on record?
Answer: 136 µM

Question: And the IC50 [5]?
Answer: 0.19 µM

Question: What about the IC50 (A549) of the same compound?
Answer: 10.2 µM

Question: What about the IC50 [6] of the same compound?
Answer: 30.8 µM

Question: And the IC50 (MCF7)?
Answer: 9.25 µM

Question: And the Ratio IC50 (Homo sapiens)?
Answer: 162

Question: What about the IC50 (HeLa) of the same compound?
Answer: 9.94 µM

Question: And the IC50 (B16-F10 [2])?
Answer: 8.16 µM

Question: And the IC50 [7]?
Answer: 0.71 µM

Question: With `NS(=O)(=O)c1ccc(-n2nc(C(=O)N3CCOCC3)cc2-c2ccc(Br)cc2)cc1` as the compound, how does the IC50 (HEK-293T) read?
Answer: 160 µM

Question: And the IC50 [5]?
Answer: 0.31 µM

Question: And the IC50 (A549)?
Answer: 20 µM

Question: And the IC50 (MCF7)?
Answer: 17.9 µM

Question: What about the IC50 (HeLa) of the same compound?
Answer: 22.6 µM

Question: And the IC50 (B16-F10 [2])?
Answer: > 100 µM

Question: And the IC50 [7]?
Answer: 0.98 µM

Question: Which IC50 (HEK-293T) does the source give for `CCOc1ccc(-c2cc(C(=O)NCCN3CCOCC3)nn2-c2ccc(S(N)(=O)=O)cc2)cc1` here?
Answer: 155 µM

Question: And the IC50 [5]?
Answer: 0.85 µM

Question: What about the IC50 (A549) of the same compound?
Answer: 16.5 µM

Question: What about the IC50 (MCF7) of the same compound?
Answer: 25.8 µM

Question: And the IC50 (HeLa)?
Answer: 20.8 µM

Question: And the IC50 (B16-F10 [2])?
Answer: 24.2 µM

Question: And the IC50 [7]?
Answer: 0.86 µM

Question: Which IC50 (HEK-293T) does the source give for `NS(=O)(=O)c1ccc(-n2nc(C(=O)OCCCN3CCOCC3)cc2-c2ccc(Cl)cc2)cc1` here?
Answer: 189 µM

Question: What about the IC50 [5] of the same compound?
Answer: 5.47 µM

Question: And the IC50 (A549)?
Answer: > 100 µM

Question: What about the IC50 (MCF7) of the same compound?
Answer: 22.1 µM

Question: What about the IC50 (HeLa) of the same compound?
Answer: 21.4 µM

Question: What about the IC50 (B16-F10 [2]) of the same compound?
Answer: 26.8 µM

Question: What about the IC50 [7] of the same compound?
Answer: 0.85 µM

Question: For `CCOc1ccc(-c2cc(C(=O)OCCN3CCOCC3)nn2-c2ccc(S(N)(=O)=O)cc2)cc1`, which IC50 (HEK-293T) is on record?
Answer: 116 µM

Question: And the IC50 [5]?
Answer: 1.11 µM

Question: What about the IC50 (A549) of the same compound?
Answer: 21.5 µM

Question: What about the IC50 (MCF7) of the same compound?
Answer: 18.8 µM

Question: What about the IC50 (HeLa) of the same compound?
Answer: 29.8 µM

Question: What about the IC50 (B16-F10 [2]) of the same compound?
Answer: 20.2 µM

Question: What about the IC50 [7] of the same compound?
Answer: 0.79 µM

Question: With `NS(=O)(=O)c1ccc(-n2nc(C(=O)NCCN3CCOCC3)cc2-c2ccc(F)cc2)cc1` as the compound, how does the IC50 (HEK-293T) read?
Answer: 112 µM

Question: And the IC50 [5]?
Answer: 0.16 µM

Question: And the IC50 (A549)?
Answer: > 100 µM

Question: And the IC50 (MCF7)?
Answer: 15.8 µM

Question: What about the IC50 (HeLa) of the same compound?
Answer: > 100 µM

Question: What about the IC50 (B16-F10 [2]) of the same compound?
Answer: > 100 µM

Question: And the IC50 [7]?
Answer: 1.01 µM

Question: What does the source list for `CCOc1ccc(-c2cc(C(=O)OCCCN3CCOCC3)nn2-c2ccc(S(N)(=O)=O)cc2)cc1`?
Answer: IC50 (HEK-293T): 179 µM; IC50 [5]: 7.64 µM; IC50 (A549): > 100 µM; IC50 (MCF7): 15.4 µM; IC50 (HeLa): > 100 µM; IC50 (B16-F10 [2]): > 100 µM; IC50 [7]: 0.72 µM

Question: For `NS(=O)(=O)c1ccc(-n2nc(C(=O)N3CCSCC3)cc2-c2ccccc2)cc1`, which IC50 (HEK-293T) is on record?
Answer: 164 µM

Question: What about the IC50 [5] of the same compound?
Answer: 0.67 µM

Question: What about the IC50 (A549) of the same compound?
Answer: 30.8 µM

Question: What about the IC50 (MCF7) of the same compound?
Answer: 18.9 µM

Question: And the IC50 (HeLa)?
Answer: > 100 µM

Question: What about the IC50 (B16-F10 [2]) of the same compound?
Answer: > 100 µM

Question: What about the IC50 [7] of the same compound?
Answer: 3.41 µM

Question: For `NS(=O)(=O)c1ccc(-n2nc(C(=O)OCCCN3CCOCC3)cc2-c2ccc(F)cc2)cc1`, which IC50 (HEK-293T) is on record?
Answer: > 300 µM

Question: What about the IC50 [5] of the same compound?
Answer: 3.57 µM

Question: What about the IC50 (A549) of the same compound?
Answer: > 100 µM

Question: What about the IC50 (MCF7) of the same compound?
Answer: > 100 µM

Question: What about the IC50 (HeLa) of the same compound?
Answer: > 100 µM

Question: And the IC50 (B16-F10 [2])?
Answer: > 100 µM

Question: And the IC50 [7]?
Answer: 0.75 µM

Question: With `COc1cccc(-c2cc(C(=O)N3CCOCC3)nn2-c2ccc(S(N)(=O)=O)cc2)c1` as the compound, how does the IC50 (HEK-293T) read?
Answer: 134 µM

Question: And the IC50 [5]?
Answer: 2.25 µM

Question: What about the IC50 (A549) of the same compound?
Answer: > 100 µM

Question: And the IC50 (MCF7)?
Answer: 26 µM

Question: And the IC50 (HeLa)?
Answer: > 100 µM

Question: What about the IC50 (B16-F10 [2]) of the same compound?
Answer: 29.2 µM

Question: And the IC50 [7]?
Answer: 0.96 µM
